According to ChEMBL document CHEMBL4396943, “The tetrahydroxanthone-dimer phomoxanthone A is a strong inducer of apoptosis in cisplatin-resistant solid cancer cells” (Bioorg Med Chem, 2019):
pIC50: −log10 of the molar value. Active and inactive are the calls of the source. The rule behind the calls is not given here.

Legend:
KYSE-510 = assay: Potency index, ratio of cisplatin IC50 to compound IC50 for antiproliferative activity in cisplatin resistant human KYSE-510 cells assessed as reduction in cell viability incubated for 72 hrs by MTT assay; type: functional
Outline: (§1)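 Cells seeded in 96-well plates overnight, exposed 72 h to increasing concentrations. MTT (5 mg/ml) added for 15 min, formazan dissolved in DMSO, absorbance read at 544 nm with 690 nm background subtracted. IC50 is the concentration reducing signal by 50%. Three independent experiments in triplicate. CisR sublines made by weekly intermittent cisplatin exposure for 24–30 weeks.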

J82 [1] = assay: Induction of apoptosis in human J82 cells assessed as nuclear condensation by measuring reduced size and increased intensity of nuclei at 50 uM incubated for 24 hrs by hoechst 33342 staining based fluorescence microscopy; type: functional, cell-based
Homo sapiens = species on record: Homo sapiens; assay: Ratio of IC50 for induction of mitochondrial membrane depolarization in human J82 cells to IC50 for induction of mitochondrial membrane depolarization human A2780 cells after 2 hrs by TMRE staining based flow cytometry; type: functional, cell-based
Outline: (§2)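 Cells seeded overnight; complete medium swapped for FBS-free medium just before treatment to avoid TMRE ester cleavage. Exposure to PXA for 1 h, 2 h or 24 h. TMRE staining 20 min, cells collected by trypsinisation, ΔΨm read by flow cytometry. Medium served as negative control, 20 µM CCCP as positive control. Mean ± SEM reported.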

A2780cisR [2] = assay: Induction of apoptosis in human A2780cisR cells assessed as decrease in cIAP expression at 5 uM incubated for 24 hrs by proteome profiler analysis; type: functional, cell-based
Outline: (§3)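 A2780 and A2780CisR cells treated 24 h with 5 µM PXA; apoptosis-related proteins profiled with a human apoptosis antibody array following kit instructions.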

A2780cisR [3] = assay: Antiproliferative activity against human A2780cisR cells assessed as reduction in cell viability incubated for 48 hrs by MTT assay; type: functional, cell-based
Outline: (§4)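 Cells seeded overnight in 96-well plates, then exposed to increasing concentrations (compound dissolved in DMSO, diluted in medium) for the stated time. MTT (5 mg/ml in PBS) added for 15 min, formazan dissolved in DMSO, absorbance read at 544 nm minus 690 nm background. IC50 = concentration giving 50% signal decrease. At least three independent experiments in triplicate.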

A2780 [4] = assay: Induction of apoptosis in human A2780 cells assessed as decrease in mitochondrial membrane potential at 1 uM incubated for 24 hrs by TMRE staining based flow cytometry; type: functional, cell-based
Outline: (§5)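 Cells seeded overnight; medium switched to FBS-free just before treatment to avoid TMRE ester cleavage. Exposure 1 h, 2 h or 24 h, then TMRE staining for 20 min. Cells trypsinized, centrifuged at 4 °C and read by flow cytometry. Medium as negative control, 20 µM CCCP as positive control. […]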

MDA-MB-231 [5] = assay: Potency index, ratio of cisplatin IC50 to compound IC50 for antiproliferative activity in human MDA-MB-231 cells assessed as reduction in cell viability incubated for 72 hrs by MTT assay; type: functional; outline: as §1
A2780 [6] = assay: Induction of apoptosis in human A2780 cells assessed as depolarization of mitochondrial membrane potential at 1 uM incubated for 1 hr by TMRE staining based flow cytometry; type: functional; outline: as §5
A2780cisR [7] = assay: Induction of apoptosis in human A2780cisR cells assessed as increase in caspase 3 cleavage at 5 uM incubated for 24 hrs by proteome profiler analysis; type: functional, cell-based; outline: as §3
A2780cisR [8] = assay: Induction of apoptosis in human A2780cisR cells assessed as accumulation in subG1 phase at 1 uM incubated for 24 hrs by propidium iodide staining based flow cytometry relative to control; type: functional
Outline: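 About 100,000 cells/well plated; after one day, treated 24 h. Cells lysed in hypotonic buffer (0.1% sodium citrate, 0.1% Triton X-100, 100 µg/ml propidium iodide) and kept overnight at 4 °C in the dark. Sub-G1 fraction measured by flow cytometry. Medium as control, cisplatin as positive control.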

A2780cisR [9] = assay: Potency index, ratio of cisplatin IC50 to compound IC50 for antiproliferative activity in human A2780cisR cells assessed as reduction in cell viability incubated for 72 hrs by MTT assay; type: functional; outline: as §1
A2780 [10] = assay: Induction of apoptosis in human A2780 cells assessed as increase in intracellular calcium level at 1 and 30 uM incubated for 30 mins by fluorimetry; type: functional, cell-based
Outline: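 Cells seeded in 96-well plates overnight, washed twice with Krebs-HEPES buffer, loaded 1 h at 37 °C in the dark with Oregon Green BAPTA-1 AM (final 3 µM) and Pluronic F-127. Buffer replaced, PXA added, fluorescence at 544 nm recorded for 30 min, with or without 1 mM extracellular Ca2+. Three experiments, mean ± SEM.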

A2780cisR [11] = assay: Induction of apoptosis in human A2780cisR cells assessed as depolarization of mitochondrial membrane potential at 1 uM incubated for 2 hrs by TMRE staining based flow cytometry; type: functional; outline: as §2
A2780 [12] = assay: Induction of apoptosis in human A2780 cells assessed as depolarization of mitochondrial membrane potential afer 24 hrs by TMRE staining based flow cytometry; type: functional, cell-based; outline: as §5
A2780 [13] = assay: Induction of apoptosis in human A2780 cells assessed as depolarization of mitochondrial membrane potential at 1 uM by TMRE staining based flow cytometry; type: functional, cell-based; details: TDE = time-dependent effect; outline: as §5
MDA-MB-231 [14] = assay: Potency index, ratio of cisplatin IC50 to compound IC50 for antiproliferative activity in cisplatin-resistant human MDA-MB-231 cells assessed as reduction in cell viability incubated for 72 hrs by MTT assay; type: functional; outline: as §1
J82 [15] = assay: Induction of apoptosis in human J82 cells assessed as increase in activation of caspase 3/7 at 50 uM incubated for 24 hrs by hoechst 33342 staining based fluorescence microscopy (reference value: 1.1%); type: functional
A2780 [16] = assay: Effect on ROS generation in human A2780 cells at 316 nM incubated for 18 hrs by H2DCFDA staining based flow cytometry; type: functional, cell-based
Outline: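 Cells plated in 24-well plates (about 150,000/well) overnight, then exposed 18 h. Washed and moved to phenol red-free, serum-free RPMI-1640, then loaded with 10 µM H2DCF-DA for 30 min at 37 °C in the dark. One aliquot read directly, the other after 250 µM H2O2 for 1 h at 37 °C. DCF fluorescence read by flow cytometry. Three independent experiments.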

A2780cisR [17] = assay: Induction of apoptosis in human A2780cisR cells assessed as depolarization of mitochondrial membrane potential at 1 uM by TMRE staining based flow cytometry; type: functional, cell-based; details: TDE = time-dependent effect; outline: as §2
HCT-116 = assay: Potency index, ratio of cisplatin IC50 to compound IC50 for antiproliferative activity in human HCT116 cells assessed as reduction in cell viability incubated for 72 hrs by MTT assay; type: functional; outline: as §1
CAL-27 = assay: Antiproliferative activity against human CAL27 cells assessed as reduction in cell viability incubated for 72 hrs by MTT assay; type: functional, cell-based; details: CAL-27, 72 h; outline: as §4

With `CC(=O)OC[C@]12Oc3c(-c4ccc(O)c5c4O[C@@]4(COC(C)=O)C(=C(O)C[C@@H](C)[C@H]4OC(C)=O)C5=O)ccc(O)c3C(=O)C1=C(O)C[C@@H](C)[C@H]2OC(C)=O` [PHOMOXANTHONE A] the “Ratio IC50” value (KYSE-510) was 2 - 10, the Activity (J82 [1]) was “Active” and the Ratio IC50 (Homo sapiens) was 3. The Activity (A2780cisR [2]) was “Active”, the pIC50 (A2780cisR [3]; read-out: IC50) was 5.93 and the IC50 (A2780cisR [3]; read-out: pIC50 (converted)) was 1170 nM. The Activity (A2780 [4]) was “Active”, the “Ratio IC50” value (MDA-MB-231 [5]) was 2 - 10 and the Activity (A2780 [6]) was 73%. For the same compound, the Activity (A2780cisR [7]) was “Active”, the Activity (A2780cisR [8]) was 70% and the “Ratio IC50” value (A2780cisR [9]) was 9. The Activity (A2780 [10]) was “Active”, the Activity (A2780cisR [11]) was 50% and the Activity (A2780 [12]) was “Dose-dependent effect”. For the same compound, the Activity (A2780 [13]) was “Tde”, the “Ratio IC50” value (MDA-MB-231 [14]) was 2 - 10 and the Activity (J82 [15]) was 60%. For the same compound, the Activity (A2780 [16]) was “inactive”, the Activity (A2780cisR [17]) was “Tde” and the “Ratio IC50” value (HCT-116) was 2 - 10. It also gave a pIC50 (CAL-27) of 5.28.
